Data taken from ChEMBL document CHEMBL5236552, “Discovery of Soticlestat, a Potent and Selective Inhibitor for Cholesterol 24-Hydroxylase (CH24H)” (J Med Chem, 2021).

How the values were obtained:
[1] = target: Cholesterol 24-hydroxylase (Homo sapiens, UniProt Q9Y6A2); experiment: Inhibition of full length N-terminal his6-tagged human CH24H (28 to 494 residues) expressed in Escherichia coli DH5alpha using [14C] cholesterol as substrate preincubated for 15 mins followed by substrate addition and measured after 5 min in presence of beta-NADPH
CYP3A4 = CYP3A4 (Homo sapiens, UniProt P08684); experiment: Inhibition of CYP3A4 (unknown origin) at 10 uM using testosterone as substrate incubated for 60 mins by LC-MS/MS analysis relative to control; format: ADME; settings: probe testosterone
How it was run: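 CYP3A4-expressing microsomes in 50 mmol/L phosphate buffer (pH 7.4) with an NADPH-generating system (MgCl2, β-NADP+, glucose-6-phosphate, G6P dehydrogenase). Testosterone was the substrate and test compound was 10 µmol/L, with final solvent at 0.5%. Incubated 60 min, stopped with acetonitrile, and 6β-hydroxytestosterone read by LC/MS/MS. Run in triplicate; reported as % activity remaining versus an inhibitor-free control.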

[2] = Metabolic stability in human liver microsome assessed as clearance at 1 uM incubated for 15 to 30 mins in presence of NADPH by LC-MS/MS analysis; format: ADME; settings: liver microsomes, time 15-30 min, read-out: CLH
How it was run: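 Human liver microsomes (0.2 mg protein/mL) were mixed with compound (1 µM) in phosphate buffer (pH 7.4) and started with an NADPH-generating system. Incubated at 37 °C for 15 and 30 min, with zero-time samples as controls, then stopped with acetonitrile. Remaining compound in the supernatant was measured by LC/MS/MS.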

Mus musculus [3] = experiment: In vivo inhibition of […] CH24H in C57BL/6N mouse brain assessed as reduction in 24HC level at 10 mg/kg, po measured after 24 hrs relative to control; format: functional
How it was run: (§1)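 Female C57BL/6N mice, 7–8 weeks, 3 per group; single oral gavage in 0.5% aqueous methylcellulose (10 mL/kg) at 1, 3 or 10 mg/kg. Brains collected up to 24 h after dosing and homogenized in about 4-fold saline. 24HC extracted with acetonitrile/methanol/formic acid, quantified by UPLC on a C18 column at 40 °C, and expressed as % of control; mean + SD.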

[4] = Inhibition of cortisol synthesis in human NCI-H295R cells at 10 uM by Enzyme immunoassay relative to control; format: functional
How it was run: (§2)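 H295R adrenocortical cells grown in DMEM/F12 with 2.5% Nu-serum and 1% ITS-plus, seeded at 5×10^4 per well for three nights, then primed two nights with 20 µM forskolin. Cells washed, then exposed overnight to compound in DMEM/F12 with 1% ITS-plus and 20 µM forskolin. Cortisol, testosterone, aldosterone and corticosterone in the supernatant measured by competitive EIA against a calibration curve; triplicate, mean ± SEM.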

Mus musculus [5] = experiment: In vivo inhibition of […] CH24H in po dosed C57BL/6N mouse brain assessed as reduction in 24HC level measured upto 24 hrs; format: functional, organism-based; settings: dose 1-10 mg/kg; how it was run: as §1
Cytochrome P450 2C19 = Cytochrome P450 2C19 (Homo sapiens, UniProt P33261); experiment: Inhibition of CYP2C19 (unknown origin) using (S)-mephenytoin as substrate incubated for 10 to 20 mins in presence of NADPH-generating system by LC-MS/MS analysis
[6] = Drug concentration in po dosed C57BL/6N mouse brain measured upto 24 hrs by LC-MS analysis; format: ADME, organism-based; settings: in vivo, dose 1-10 mg/kg
How it was run: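 Female C57BL/6N mice, 7–8 weeks, 3 per group; single oral gavage at 1, 3 and 10 mg/kg in 0.5% aqueous methylcellulose (10 mL/kg). Brains taken at 0.5–24 h (from 0.25 h at 10 mg/kg) and homogenized in about 4-fold saline. Homogenate mixed with acetonitrile plus internal standard, centrifuged, and quantified by LC-MS/MS in MRM mode (m/z 374.20→183.10).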

[7] = Inhibition of testosterone synthesis in human NCI-H295R cells at 10 uM by Enzyme immunoassay relative to control; format: functional; how it was run: as §2
[8] = Inhibition of corticosterone synthesis in human NCI-H295R cells at 10 uM by Enzyme immunoassay relative to control; format: functional; how it was run: as §2
[9] = Inhibition of aldosterone synthesis in human NCI-H295R cells at 10 uM by Enzyme immunoassay relative to control; format: functional; how it was run: as §2
Cytochrome P450 1A2 = target: T1, Cytochrome P450 1A2 (Homo sapiens, UniProt P05177); experiment: Inhibition of CYP1A2 (unknown origin) using phenacetin as substrate incubated for 10 to 20 mins in presence of NADPH-generating system by LC-MS/MS analysis; format: ADME
T1 sequence (P05177 whole entry): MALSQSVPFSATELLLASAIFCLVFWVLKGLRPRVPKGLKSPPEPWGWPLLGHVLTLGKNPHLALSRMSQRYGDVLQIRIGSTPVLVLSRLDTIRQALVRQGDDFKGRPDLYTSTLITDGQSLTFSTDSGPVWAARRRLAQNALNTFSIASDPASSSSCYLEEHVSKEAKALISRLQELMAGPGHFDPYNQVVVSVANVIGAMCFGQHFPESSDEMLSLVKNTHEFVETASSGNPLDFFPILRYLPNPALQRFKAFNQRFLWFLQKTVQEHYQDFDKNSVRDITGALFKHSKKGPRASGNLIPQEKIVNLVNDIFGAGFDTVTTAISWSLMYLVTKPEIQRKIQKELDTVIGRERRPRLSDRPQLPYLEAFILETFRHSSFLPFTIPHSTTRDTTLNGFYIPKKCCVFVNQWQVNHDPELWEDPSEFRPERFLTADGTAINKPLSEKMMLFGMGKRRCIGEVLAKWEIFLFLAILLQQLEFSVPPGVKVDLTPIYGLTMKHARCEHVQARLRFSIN
How it was run: (§3)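 Recombinant CYP-expressing microsomes (CYP1A2, 2C8, 2C9, 2C19, 2D6, 3A4) in 50 mM phosphate buffer pH 7.4 with NADPH-generating system. Substrates: phenacetin, amodiaquine, tolbutamide, (S)-mephenytoin, bufuralol, testosterone, respectively. Test compounds at 1–100 µM final, 0.5% final solvent. Incubated 10–20 min at 37 °C in duplicate, stopped with acetonitrile. Metabolite peaks read by LC/MS/MS; activity given as % remaining versus no-inhibitor control.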

Mus musculus [10] = experiment: In vivo inhibition of […] CH24H in C57BL/6N mouse brain assessed as reduction in 24HC level at 3 mg/kg, po measured after 24 hrs relative to control; format: functional; how it was run: as §1
Cytochrome P450 2C9 = Cytochrome P450 2C9 (Homo sapiens, UniProt P11712); experiment: Inhibition of CYP2C9 (unknown origin) using tolbutamide as substrate incubated for 10 to 20 mins in presence of NADPH-generating system by LC-MS/MS analysis; format: ADME; how it was run: as §3
Cytochrome P450 2D6 = Cytochrome P450 2D6 (Homo sapiens, UniProt P10635); experiment: Inhibition of CYP2D6 (unknown origin) using bufuralol as substrate incubated for 10 to 20 mins in presence of NADPH-generating system by LC-MS/MS analysis
Cytochrome P450 2C8 = target: T2, Cytochrome P450 2C8 (Homo sapiens, UniProt P10632); experiment: Inhibition of CYP2C8 (unknown origin) using amodiaquine as substrate incubated for 10 to 20 mins in presence of NADPH-generating system by LC-MS/MS analysis; format: ADME; how it was run: as §3
T2 sequence (P10632 whole entry): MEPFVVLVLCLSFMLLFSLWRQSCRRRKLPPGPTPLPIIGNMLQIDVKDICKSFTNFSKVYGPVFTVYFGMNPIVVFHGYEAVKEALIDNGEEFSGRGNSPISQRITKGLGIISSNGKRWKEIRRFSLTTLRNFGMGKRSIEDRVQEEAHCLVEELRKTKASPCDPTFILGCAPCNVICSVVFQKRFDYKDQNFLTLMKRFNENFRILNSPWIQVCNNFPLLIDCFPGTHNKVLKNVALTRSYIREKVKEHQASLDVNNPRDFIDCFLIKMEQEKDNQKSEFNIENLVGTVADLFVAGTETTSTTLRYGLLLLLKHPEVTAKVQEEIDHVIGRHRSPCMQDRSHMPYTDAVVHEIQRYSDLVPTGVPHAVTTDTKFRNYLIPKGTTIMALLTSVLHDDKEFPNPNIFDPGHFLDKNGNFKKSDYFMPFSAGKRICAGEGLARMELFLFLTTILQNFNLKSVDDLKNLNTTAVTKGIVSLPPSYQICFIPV

[11] = Inhibition of corticosterone synthesis in human NCI-H295R cells by Enzyme immunoassay; format: functional, cell-based; how it was run: as §2
[12] = Inhibition of testosterone synthesis in human NCI-H295R cells by Enzyme immunoassay; format: functional, cell-based; how it was run: as §2
[13] = Inhibition of aldosterone synthesis in human NCI-H295R cells by Enzyme immunoassay; format: functional, cell-based; how it was run: as §2
[14] = Inhibition of cortisol synthesis in human NCI-H295R cells by Enzyme immunoassay; format: functional, cell-based; how it was run: as §2

Chain of CYP3A4 (P08684 whole entry): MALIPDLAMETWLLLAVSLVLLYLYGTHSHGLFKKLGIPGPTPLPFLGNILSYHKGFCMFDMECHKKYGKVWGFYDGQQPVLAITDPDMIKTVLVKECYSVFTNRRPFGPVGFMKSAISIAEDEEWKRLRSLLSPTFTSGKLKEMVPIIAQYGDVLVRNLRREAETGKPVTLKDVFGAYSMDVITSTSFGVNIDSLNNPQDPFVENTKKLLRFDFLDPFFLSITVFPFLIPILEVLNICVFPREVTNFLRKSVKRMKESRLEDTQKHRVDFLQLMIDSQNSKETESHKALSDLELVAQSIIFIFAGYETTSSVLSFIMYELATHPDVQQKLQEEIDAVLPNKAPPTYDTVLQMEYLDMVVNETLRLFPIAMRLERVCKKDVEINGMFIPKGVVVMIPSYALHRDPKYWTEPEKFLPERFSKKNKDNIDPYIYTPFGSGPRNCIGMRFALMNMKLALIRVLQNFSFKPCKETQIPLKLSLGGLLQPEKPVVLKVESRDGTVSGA
Chain of Cholesterol 24-hydroxylase (Q9Y6A2 whole entry, the tested form may be a part): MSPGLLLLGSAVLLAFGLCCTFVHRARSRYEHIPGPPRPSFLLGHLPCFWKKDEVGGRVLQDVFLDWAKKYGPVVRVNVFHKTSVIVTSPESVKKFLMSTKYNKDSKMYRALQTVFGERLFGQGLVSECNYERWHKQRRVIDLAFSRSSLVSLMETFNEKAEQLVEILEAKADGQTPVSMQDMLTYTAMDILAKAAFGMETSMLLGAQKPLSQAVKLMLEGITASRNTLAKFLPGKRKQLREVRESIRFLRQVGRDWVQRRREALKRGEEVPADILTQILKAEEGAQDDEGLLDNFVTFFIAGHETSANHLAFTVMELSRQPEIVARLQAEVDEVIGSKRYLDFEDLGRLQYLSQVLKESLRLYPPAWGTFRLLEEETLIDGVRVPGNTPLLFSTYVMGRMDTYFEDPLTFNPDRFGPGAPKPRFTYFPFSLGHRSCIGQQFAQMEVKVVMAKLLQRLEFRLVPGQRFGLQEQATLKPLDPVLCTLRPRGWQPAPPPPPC
Chain of Cytochrome P450 2C19 (P33261 whole entry): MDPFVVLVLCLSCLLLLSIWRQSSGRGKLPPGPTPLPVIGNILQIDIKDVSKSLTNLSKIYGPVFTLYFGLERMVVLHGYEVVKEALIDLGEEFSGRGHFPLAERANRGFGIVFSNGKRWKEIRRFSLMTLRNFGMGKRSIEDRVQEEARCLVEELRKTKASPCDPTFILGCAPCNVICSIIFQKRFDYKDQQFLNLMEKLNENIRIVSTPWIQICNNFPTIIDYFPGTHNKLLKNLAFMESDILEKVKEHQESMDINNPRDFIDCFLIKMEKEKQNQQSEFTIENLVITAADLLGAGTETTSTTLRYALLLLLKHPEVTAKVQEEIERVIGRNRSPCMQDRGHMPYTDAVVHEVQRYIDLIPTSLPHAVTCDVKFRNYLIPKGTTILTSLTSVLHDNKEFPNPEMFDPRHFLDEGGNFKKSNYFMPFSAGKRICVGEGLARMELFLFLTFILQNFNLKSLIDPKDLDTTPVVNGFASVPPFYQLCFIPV
Chain of Cytochrome P450 2C9 (P11712 whole entry): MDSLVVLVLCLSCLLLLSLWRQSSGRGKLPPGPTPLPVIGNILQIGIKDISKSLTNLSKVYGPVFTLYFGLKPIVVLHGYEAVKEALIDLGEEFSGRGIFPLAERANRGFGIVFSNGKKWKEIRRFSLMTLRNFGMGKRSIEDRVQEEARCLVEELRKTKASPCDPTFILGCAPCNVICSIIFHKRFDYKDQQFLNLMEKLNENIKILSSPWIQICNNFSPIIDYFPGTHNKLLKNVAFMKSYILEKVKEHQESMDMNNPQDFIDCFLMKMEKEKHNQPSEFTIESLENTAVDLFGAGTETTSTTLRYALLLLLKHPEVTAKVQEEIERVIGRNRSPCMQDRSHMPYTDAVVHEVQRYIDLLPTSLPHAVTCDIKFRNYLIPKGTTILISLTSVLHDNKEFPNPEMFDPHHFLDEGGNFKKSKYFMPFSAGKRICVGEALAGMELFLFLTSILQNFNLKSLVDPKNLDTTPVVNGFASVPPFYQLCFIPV
Chain of Cytochrome P450 2D6 (P10635 whole entry): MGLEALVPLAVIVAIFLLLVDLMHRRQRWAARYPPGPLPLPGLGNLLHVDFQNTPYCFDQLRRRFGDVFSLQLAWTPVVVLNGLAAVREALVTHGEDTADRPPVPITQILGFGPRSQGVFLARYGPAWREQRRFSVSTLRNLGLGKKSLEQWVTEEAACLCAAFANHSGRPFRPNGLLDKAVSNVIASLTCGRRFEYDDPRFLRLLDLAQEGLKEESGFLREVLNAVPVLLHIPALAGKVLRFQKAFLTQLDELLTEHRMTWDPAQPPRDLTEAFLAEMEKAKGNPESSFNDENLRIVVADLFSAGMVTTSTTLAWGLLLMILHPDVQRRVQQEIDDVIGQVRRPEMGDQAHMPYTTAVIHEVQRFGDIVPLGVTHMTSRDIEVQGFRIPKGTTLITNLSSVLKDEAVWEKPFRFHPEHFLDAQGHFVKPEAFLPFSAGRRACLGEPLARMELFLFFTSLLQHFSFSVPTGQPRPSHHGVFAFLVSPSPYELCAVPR

IC50 [1] [nM]	inhibition at 1 h, 10 µM (CYP3A4) [%]	SMILES	further results
74	–	COC1(Cc2ccccc2)CCN(C(=O)c2cc(C)ccc2-c2ccncc2)CC1	–
17	77	Cc1ccc(-c2ccncc2F)c(C(=O)N2CCC(O)(Cc3ccccc3)CC2)c1	–
89	–	Cc1ccc(-c2ccncc2)c(C(=O)N2CCN(Cc3ccccc3)C(=O)C2)c1	–
1900	–	COC(=O)c1cc(C)ccc1-c1ccncc1	–
100	5.3	O=C(c1cccnc1-c1ccncc1)N1CCC(O)(Cc2ccccn2)CC1	–
16	–	Cc1ccc(-c2ccncc2)c(C(=O)N2CCC(Cc3ccccc3)C(O)C2)c1 (racemic)	–
350	–	O=C(c1ccncc1)N1N=C(c2ccccc2)CC1(O)C(F)(F)F (stereo not given)	–
–	–	CC(=O)N1CCN(c2ccc(OCC3COC(Cn4ccnc4)(c4ccc(Cl)cc4Cl)O3)cc2)CC1 (stereo not given) [KETOCONAZOLE]	IC50 [11]: 2500 nM; IC50 [12]: 340 nM; IC50 [13]: 1400 nM; IC50 [14]: 440 nM
130	77	Cc1cccc(C(=O)N2CCC(O)(Cc3ccccc3)CC2)c1-c1ccncc1	–
7700	–	Cc1ccc(-c2ccncc2)c(C(=O)N2CCC(O)CC2)c1	–
60	–	Cc1ccccc1C1=NN(C(=O)c2ccncc2)C(C)(C)C1	–
21	18	O=C(c1ccccc1-c1ccncc1)N1CCC(O)(Cc2ccccn2)CC1	microsomal CLint at 1 µM [2]: 22 µL/min/mg
7.9	45	O=C(c1ccccc1-c1ccncc1)N1CCC(O)(Cc2ccccc2)CC1	microsomal CLint at 1 µM [2]: 120 µL/min/mg
4.9	91	Cc1ccc(-c2ccncc2C)c(C(=O)N2CCC(O)(Cc3ccccc3)CC2)c1	–
93	–	Cc1ccc(-c2ccncc2)c(C(=O)N2CCN(Cc3ccccc3)CC2)c1	–
19	13	O=C(c1cccnc1-c1ccncn1)N1CCC(O)(Cc2ccccc2)CC1	microsomal CLint at 1 µM [2]: 17 µL/min/mg
> 10000	–	Cc1ccc(-c2ccncc2)c(C(=O)N2CCN(C(=O)c3ccccc3)CC2)c1	–
1200	–	Cc1ccc(-c2ccncc2)c(C(=O)N2CCC(O)(c3ccccc3)CC2)c1	–
2.4	75	O=C(c1cc(Cl)ccc1-c1ccncc1)N1CCC(O)(Cc2ccccc2)CC1	–
7.8	71	Cc1cccc(-c2ccncc2)c1C(=O)N1CCC(O)(Cc2ccccc2)CC1	–
110	–	Cc1ccc(-c2ccncc2)c(C(=O)N2CCC(Cc3ccccc3)CC2)c1	–
36	8.8	O=C(c1ccccc1-c1ccncn1)N1CCC(O)(Cc2ccccn2)CC1	microsomal CLint at 1 µM [2]: 9 µL/min/mg
> 10000	60	Cc1ccc(-c2ccnc(C)c2)c(C(=O)N2CCC(O)(Cc3ccccc3)CC2)c1	–
4.3	17	O=C(c1ccccc1-c1ccncn1)N1CCC(O)(Cc2ccccc2)CC1	microsomal CLint at 1 µM [2]: 70 µL/min/mg
4.7	67	COc1ccc(-c2ccncc2)c(C(=O)N2CCC(O)(Cc3ccccc3)CC2)c1	–
540	–	CCC1(O)CCN(C(=O)c2cc(C)ccc2-c2ccncc2)CC1	–
4.4	65	Cc1ccc(C(=O)N2CCC(O)(Cc3ccccc3)CC2)c(-c2ccncc2)c1	–
2.7	67	Cc1ccc(-c2ccncc2)c(C(=O)N2CCC(O)(Cc3ccccc3)CC2)c1	–
6.1	55	O=C(c1cc(F)ccc1-c1ccncc1)N1CCC(O)(Cc2ccccc2)CC1	–

SMILES	IC50 [1] [nM]	inhibition at 1 h, 10 µM (CYP3A4) [%]	further results
O=C(c1cccnc1-c1ccncc1)N1CCC(O)(Cc2ccccc2)CC1 [SOTICLESTAT]	7.4	28	microsomal CLint at 1 µM [2]: 22 µL/min/mg; inhibition in vivo at 10 mg/kg (Mus musculus [3]): 33%; inhibition at 10 µM [4]: 0.2%; inhibition (Mus musculus [5]): Dose-Dependent Effect; IC50 (Cytochrome P450 2C19): 14000 nM; Drug uptake [6]: Dose-Dependent Effect; inhibition at 10 µM [7]: -0.4%; inhibition at 10 µM [8]: -6%; inhibition at 10 µM [9]: -3.8%; IC50 (Cytochrome P450 1A2): > 100000 nM; inhibition in vivo at 3 mg/kg (Mus musculus [10]): 25%; IC50 (Cytochrome P450 2C9): 19000 nM; IC50 (Cytochrome P450 2D6): > 100000 nM; IC50 (Cytochrome P450 2C8): 62000 nM
C[C@@H](c1ncncc1F)[C@](O)(Cn1cncn1)c1ccc(F)cc1F [VORICONAZOLE]	> 10000	–	–
